Values joined by “and” are separate entries in the source; they are usually repeats but may differ in a detail not shown here. Identical values can stand only once. Peptide text beside a SMILES is read from it.
Key:
Rattus norvegicus [1] = experiment: Antiovulatory activity in CD rat assessed as blockade of ovulation at 5 mg, sc administered as six doses at 1200, 1230, 1300, 1350, 1400 and 1450 hrs during proestrus stage measured during estrus stage by dissecting microscopic analysis; format: functional
Summary of the method: (§1)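 Cycling Charles River CD rats were given six subcutaneous injections of analogue in 0.1 mL propylene glycol on the afternoon of proestrus, and controls received vehicle alone. Rats were killed the next morning (estrus). Ovulating animals were scored and ova in the oviducts were counted under a dissecting microscope.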

[2] = biological target: T1, Gonadotropin-releasing hormone receptor (Rattus norvegicus) (UniProt P30969); experiment: In vitro antagonist activity at GNRHR in CD rat anterior pituitary gland assessed as inhibition of LH-RH-stimulated LH release at compound to LH-RH molar ratio of 20 after 4 hrs by radioimmunoassay; conditions: concentration not given here
T1 sequence (whole entry): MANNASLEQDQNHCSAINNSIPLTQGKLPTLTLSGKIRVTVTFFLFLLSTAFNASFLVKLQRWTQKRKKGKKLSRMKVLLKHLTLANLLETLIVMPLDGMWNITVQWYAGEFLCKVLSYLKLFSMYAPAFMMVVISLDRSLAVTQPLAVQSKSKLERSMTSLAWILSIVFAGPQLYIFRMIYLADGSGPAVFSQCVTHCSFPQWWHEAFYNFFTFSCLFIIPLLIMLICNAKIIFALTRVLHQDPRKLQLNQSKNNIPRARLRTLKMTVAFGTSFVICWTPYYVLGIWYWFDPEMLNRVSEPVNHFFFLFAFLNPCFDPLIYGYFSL
Summary of the method: (§2)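 Anterior pituitaries from diestrus CD rats (200-250 g) were dissociated enzymatically (collagenase, hyaluronidase, then Viokase). Cells were cultured 4 days at 1.67 × 10^5 cells/mL in DME with 10% horse serum and 2.5% fetal calf serum, then washed serum-free. Duplicate cultures received LH-RH (2-5 × 10^-10 M) with a single analogue concentration in serum-free DME for 4 h at 37 °C. LH in the medium was measured by RIA and reported as % inhibition of LH-RH-stimulated release.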

[3] = biological target: T1, Gonadotropin-releasing hormone receptor (Rattus norvegicus); experiment: In vitro antagonist activity at GNRHR in CD rat anterior pituitary gland assessed as ratio of molar concentration of compound to LH-RH for inhibition of LH-RH-stimulated LH release after 4 hrs by radioimmunoassay
Summary of the method: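 Monolayers were cultured 4 days from dissociated anterior pituitary cells of diestrus CD rats. They were exposed in duplicate to LH-RH (2-5 × 10^-10 M) plus multiple analogue concentrations in serum-free DME for 4 h at 37 °C. LH in the medium was measured by radioimmunoassay. The ED50 molar ratio is the analogue:LH-RH molar ratio giving 50% inhibition of LH-RH-stimulated LH release.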

Rattus norvegicus [4] = experiment: Antiovulatory activity in sc dosed CD rat assessed as blockade of ovulation administered as six doses at 1200, 1230, 1300, 1350, 1400 and 1450 hrs during proestrus stage measured during estrus stage by dissecting microscopic analysis; format: functional; summary of the method: as §1
[5] = biological target: T1, Gonadotropin-releasing hormone receptor (Rattus norvegicus); experiment: In vitro antagonist activity at GNRHR in CD rat anterior pituitary gland assessed as inhibition of LH-RH-stimulated LH release at compound to LH-RH molar ratio of 40 after 4 hrs by radioimmunoassay; conditions: concentration not given here; summary of the method: as §2
[6] = biological target: T1, Gonadotropin-releasing hormone receptor (Rattus norvegicus); experiment: In vitro antagonist activity at GNRHR in CD rat anterior pituitary gland assessed as inhibition of LH-RH-stimulated LH release at compound to LH-RH molar ratio of 100 after 4 hrs by radioimmunoassay; conditions: concentration not given here; summary of the method: as §2
[7] = biological target: T1, Gonadotropin-releasing hormone receptor (Rattus norvegicus); experiment: In vitro antagonist activity at GNRHR in CD rat anterior pituitary gland assessed as inhibition of LH-RH-stimulated LH release at compound to LH-RH molar ratio of 4000 after 4 hrs by radioimmunoassay; conditions: concentration not given here; summary of the method: as §2
Rattus norvegicus [8] = experiment: Antiovulatory activity in CD rat assessed as blockade of ovulation at 1 mg, sc administered as six doses at 1200, 1230, 1300, 1350, 1400 and 1450 hrs during proestrus stage measured during estrus stage by dissecting microscopic analysis; format: functional; summary of the method: as §1
[9] = biological target: T1, Gonadotropin-releasing hormone receptor (Rattus norvegicus); experiment: In vitro antagonist activity at GNRHR in CD rat anterior pituitary gland assessed as inhibition of LH-RH-stimulated LH release at compound to LH-RH molar ratio of 28 after 4 hrs by radioimmunoassay; conditions: concentration not given here; summary of the method: as §2
[10] = biological target: T1, Gonadotropin-releasing hormone receptor (Rattus norvegicus); experiment: In vitro antagonist activity at GNRHR in CD rat anterior pituitary gland assessed as inhibition of LH-RH-stimulated LH release at compound to LH-RH molar ratio of 10 after 4 hrs by radioimmunoassay; conditions: concentration not given here; summary of the method: as §2
[11] = biological target: T1, Gonadotropin-releasing hormone receptor (Rattus norvegicus); experiment: In vitro antagonist activity at GNRHR in CD rat anterior pituitary gland assessed as inhibition of LH-RH-stimulated LH release at compound to LH-RH molar ratio of 2000 after 4 hrs by radioimmunoassay; conditions: concentration not given here; summary of the method: as §2
Rattus norvegicus [12] = experiment: Antiovulatory activity in CD rat assessed as blockade of ovulation at 0.3 mg, sc administered as six doses at 1200, 1230, 1300, 1350, 1400 and 1450 hrs during proestrus stage measured during estrus stage by dissecting microscopic analysis; format: functional; summary of the method: as §1
[13] = Solubility of the compound in water; format: physicochemical
Rattus norvegicus [14] = experiment: Antiovulatory activity in CD rat assessed as blockade of ovulation at 0.1 mg, sc administered as six doses at 1200, 1230, 1300, 1350, 1400 and 1450 hrs during proestrus stage measured during estrus stage by dissecting microscopic analysis; format: functional; conditions: in the assay text read “at 1 mg” for “at 0.1 mg”; summary of the method: as §1
[15] = biological target: T1, Gonadotropin-releasing hormone receptor (Rattus norvegicus); experiment: In vitro antagonist activity at GNRHR in CD rat anterior pituitary gland assessed as inhibition of LH-RH-stimulated LH release at compound to LH-RH molar ratio of 5 after 4 hrs by radioimmunoassay; conditions: concentration not given here; summary of the method: as §2
[16] = biological target: T1, Gonadotropin-releasing hormone receptor (Rattus norvegicus); experiment: In vitro antagonist activity at GNRHR in CD rat anterior pituitary gland assessed as inhibition of LH-RH-stimulated LH release at compound to LH-RH molar ratio of 57 after 4 hrs by radioimmunoassay; conditions: concentration not given here; summary of the method: as §2
[17] = biological target: T1, Gonadotropin-releasing hormone receptor (Rattus norvegicus); experiment: In vitro antagonist activity at GNRHR in CD rat anterior pituitary gland assessed as inhibition of LH-RH-stimulated LH release at compound to LH-RH molar ratio of 1.7 after 4 hrs by radioimmunoassay; conditions: concentration not given here; summary of the method: as §2

Compound: CCNC(=O)[C@@H]1CCCN1C(=O)[C@H](CCCNC(=N)N)NC(=O)[C@H](CC(C)C)NC(=O)[C@@H](Cc1c[nH]c2ccccc12)NC(=O)[C@H](Cc1ccc(O)cc1)NC(=O)[C@H](CO)NC(=O)[C@H](Cc1c[nH]c2ccccc12)NC(=O)[C@@H](NC(=O)OCc1ccccc1)[C@@H](C)CC.Cl
- inhibition (INH) (Rattus norvegicus [1]): 0%
- inhibition [2]: 100%
- ED50 [3]: 1.5 molar ratio
- ED50 (Rattus norvegicus [4]): >5 mg

Compound: CCNC(=O)[C@@H]1CCCN1C(=O)[C@H](CCCNC(=N)N)NC(=O)[C@H](CC(C)C)NC(=O)[C@@H](Cc1ccccc1)NC(=O)[C@H](Cc1ccc(O)cc1)NC(=O)[C@H](CO)NC(=O)[C@H](Cc1c[nH]c2ccccc12)NC(=O)[C@H](CCC(N)=O)NC(=O)OCc1ccccc1
- inhibition [5]: 70%
- inhibition [6]: 70%
- ED50 [3]: 12.8 molar ratio and 7.7 molar ratio

Compound: CC(C)C[C@H](NC(=O)CNC(=O)[C@H](Cc1ccc(O)cc1)NC(=O)[C@H](CO)NC(=O)[C@H](Cc1c[nH]c2ccccc12)NC(=O)[C@H](Cc1cnc[nH]1)NC(=O)OCc1ccccc1)C(=O)N[C@@H](CCCNC(=N)N)C(=O)N1CCC[C@H]1C(=O)NCC(=O)O (HELM PEPTIDE1{[O=C(OCc1ccccc1)[*:2]].H.W.S.Y.G.L.R.P.G}$$$$V2.0)
- inhibition [7]: 17%

Compound: CC(=O)O.CCNC(=O)[C@@H]1CCCN1C(=O)[C@H](CCCNC(=N)N)NC(=O)[C@H](CC(C)C)NC(=O)[C@@H](CCC(N)=O)NC(=O)[C@H](Cc1ccc(O)cc1)NC(=O)[C@H](CO)NC(=O)[C@H](Cc1c[nH]c2ccccc12)NC(=O)[C@H](CCC(N)=O)NC(=O)OCc1ccccc1
- inhibition (INH) (Rattus norvegicus [8]): 20%
- ED50 (Rattus norvegicus [4]): >1 mg
- inhibition [9]: 77%

Compound: CCNC(=O)[C@@H]1CCCN1C(=O)[C@H](CCCNC(=N)N)NC(=O)[C@H](CC(C)C)NC(=O)[C@@H](Cc1ccccc1)NC(=O)[C@H](Cc1ccc(O)cc1)NC(=O)[C@H](CO)NC(=O)[C@H](Cc1c[nH]c2ccccc12)NC(=O)[C@H](COCc1ccccc1)NC(=O)OCc1ccccc1.Cl
- inhibition (INH) (Rattus norvegicus [1]): 80%
- ED50 [3]: 1.3 molar ratio
- ED50 (Rattus norvegicus [4]): 2.5 mg
- inhibition [10]: 93%

Compound: CC(C)C[C@H](NC(=O)CNC(=O)[C@H](Cc1ccc(O)cc1)NC(=O)[C@H](CO)NC(=O)[C@H](Cc1c[nH]c2ccccc12)NC(=O)[C@H](Cc1cnc[nH]1)NC(=O)OCc1ccccc1)C(=O)N[C@@H](CCCNC(=N)N)C(=O)N1CCC[C@H]1C(=O)O (HELM PEPTIDE1{[O=C(OCc1ccccc1)[*:2]].H.W.S.Y.G.L.R.P}$$$$V2.0)
- inhibition [7]: 10%

Compound: CC(=O)O.CCNC(=O)[C@@H]1CCCN1C(=O)[C@H](CCCNC(=N)N)NC(=O)[C@H](CC(C)C)NC(=O)[C@@H](CC(N)=O)NC(=O)[C@H](Cc1ccc(O)cc1)NC(=O)[C@H](CO)NC(=O)[C@H](Cc1c[nH]c2ccccc12)NC(=O)[C@H](CCC(N)=O)NC(=O)OCc1ccccc1
- inhibition (INH) (Rattus norvegicus [8]): 20%
- inhibition [11]: 100%
- ED50 [3]: 300 molar ratio
- ED50 (Rattus norvegicus [4]): >1 mg

Compound: CC(=O)O.CCNC(=O)[C@@H]1CCCN1C(=O)[C@H](CCCNC(=N)N)NC(=O)[C@H](CC(C)C)NC(=O)[C@H](NC(=O)[C@H](Cc1ccc(O)cc1)NC(=O)[C@H](CO)NC(=O)[C@H](Cc1c[nH]c2ccccc12)NC(=O)[C@H](CCC(N)=O)NC(=O)OCc1ccccc1)[C@@H](O)c1ccccc1
- inhibition (INH) (Rattus norvegicus [12]): 100%
- ED50 (Rattus norvegicus [4]): 0.1 mg

Compound: CC(C)C[C@H](NC(=O)[C@@H](Cc1c[nH]c2ccccc12)NC(=O)[C@H](Cc1ccc(O)cc1)NC(=O)[C@H](CO)NC(=O)[C@H](Cc1c[nH]c2ccccc12)NC(=O)[C@H](COCc1ccccc1)NC(=O)OC(C)(C)C)C(=O)N[C@@H](CCCNC(=N)N)C(=O)N1CCC[C@H]1C(=O)NCC(N)=O.Cl
- solubility [13]: 1000 µg/mL
- inhibition (INH) (Rattus norvegicus [14]): 100%
- ED50 (Rattus norvegicus [4]): 0.05 mg

Compound: CCNC(=O)[C@@H]1CCCN1C(=O)[C@H](CCCNC(=N)N)NC(=O)[C@H](CC(C)C)NC(=O)[C@H](NC(=O)[C@H](Cc1ccc(O)cc1)NC(=O)[C@H](CO)NC(=O)[C@H](Cc1c[nH]c2ccccc12)NC(=O)[C@H](CCC(N)=O)NC(=O)OCc1ccccc1)[C@@H](O)c1ccccc1
- inhibition [15]: 77%
- inhibition [9]: 82%

Compound: CCNC(=O)[C@@H]1CCCN1C(=O)[C@H](CCCNC(=N)N)NC(=O)[C@H](CC(C)C)NC(=O)[C@@H](CC(C)C)NC(=O)[C@H](Cc1ccc(O)cc1)NC(=O)[C@H](CO)NC(=O)[C@H](Cc1c[nH]c2ccccc12)NC(=O)[C@H](CCC(N)=O)NC(=O)OCc1ccccc1.Cl
- inhibition (INH) (Rattus norvegicus [8]): 20%
- ED50 [3]: 22.3 molar ratio
- ED50 (Rattus norvegicus [4]): >1 mg
- inhibition [9]: 60%

Compound: CCNC(=O)[C@@H]1CCCN1C(=O)[C@H](CCCNC(=N)N)NC(=O)[C@H](CC(C)C)NC(=O)[C@@H](Cc1ccccc1)NC(=O)[C@H](Cc1ccc(O)cc1)NC(=O)[C@H](CO)NC(=O)[C@H](Cc1c[nH]c2ccccc12)NC(=O)[C@H](COCc1ccccc1)NC(=O)OC(C)(C)C.Cl
- inhibition (INH) (Rattus norvegicus [8]): 0%
- ED50 [3]: 19 molar ratio
- ED50 (Rattus norvegicus [4]): >10 mg
- inhibition [16]: 91%

Compound: CC(C)C[C@H](NC(=O)[C@@H](Cc1c[nH]c2ccccc12)NC(=O)[C@H](Cc1ccc(O)cc1)NC(=O)[C@H](CO)NC(=O)[C@H](Cc1c[nH]c2ccccc12)NC(=O)[C@H](COCc1ccccc1)NC(=O)OC(C)(C)C)C(=O)N[C@@H](CCCNC(=N)N)C(=O)N1CCC[C@H]1C(=O)NCC(N)=O
- inhibition [17]: 64%
- inhibition [2]: 71%
- ED50 [3]: 1.3 molar ratio and 2 molar ratio

Compound: CC(C)C[C@H](NC(=O)CNC(=O)[C@H](Cc1ccc(O)cc1)NC(=O)[C@H](CO)NC(=O)[C@H](Cc1c[nH]c2ccccc12)NC(=O)[C@H](CCC(N)=O)NC(=O)OCc1ccccc1)C(=O)N[C@@H](CCCNC(=N)N)C(=O)N1CCC[C@H]1C(=O)NCC(N)=O.Cl (HELM PEPTIDE1{[O=C(OCc1ccccc1)[*:2]].Q.W.S.Y.G.L.R.P.G.[am]}$$$$V2.0)
- inhibition [7]: 33%
- ED50 (Rattus norvegicus [4]): >1 mg

Compound: CC(=O)O.CCNC(=O)[C@@H]1CCCN1C(=O)[C@H](CCCNC(=N)N)NC(=O)[C@H](CC(C)C)NC(=O)[C@@H](Cc1ccccc1)NC(=O)[C@H](Cc1ccc(O)cc1)NC(=O)[C@H](CO)NC(=O)[C@H](Cc1c[nH]c2ccccc12)NC(=O)[C@H](CCC(N)=O)NC(=O)OCc1ccccc1
- inhibition (INH) (Rattus norvegicus [1]): 0%
- ED50 (Rattus norvegicus [4]): >5 mg

— ChEMBL document CHEMBL3272173, “Synthesis and biological activity of peptide antagonists of luliberin (luteinizing hormone-releasing hormone)” (J Med Chem, 1979)
